Data set [1] deals with MDA-MB-231. Kind of data set: Growth inhibition of human MDA-MB-231 cells at 50 uM after 48 hrs by MTS assay. The class given is functional, cell-based. An outline of the steps:
(§1)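 Cells in DMEM with 10% FBS and 1% penicillin/streptomycin, 37 °C, 5% CO2; 7 × 10^3 cells per well, serum removed after 24 h, then compound (1–50 μM; DMSO ≤0.1%) for 48 h. MTS reagent 4 h at 37 °C, OD 550 nm; blank-subtracted, normalised to DMSO control (100%). IC50 by nonlinear regression; triplicates.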

The test system of data set [2] is MDA-MB-231. Description: Growth inhibition of human MDA-MB-231 cells after 48 hrs by MTS assay. In kind it is functional, cell-based. The following applies: MDA-MB-231, 48 h. An outline of the steps:
as §1
(In general: Tetrazolium assays rely on reduction of a dye to a coloured formazan, in cell work by metabolically active cells.)

The test system of data set [3] is MDA-MB-231. Kind of data set: Growth inhibition of human MDA-MB-231 cells assessed as cell viability at 50 uM after 48 hrs by MTS assay relative to control. To be noted: MDA-MB-231, 48 h, read-out: Activity. In kind it is functional. An outline of the steps: as §1
Data set [4] concerns MDA-MB-231. Description: Cell cycle arrest in human MDA-MB-231 cells assessed as decrease in G0/G1 phase at 20 uM after 24 hrs by propidium iodide staining based flow cytometry relative to control. The class given is functional. Also on record: scale not given: the % may be the effect or the level left. An outline of the steps: (§2)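 MDA-MB-231 seeded at 5 × 10^5 per well, serum-starved 24 h, then treated 24 h (DMSO 0.1% control). Fixed overnight in 80% ethanol at 0 °C, washed, resuspended in PBS with 0.1% Triton X-100 and 0.1 mg mL−1 RNase A, stained with PI (50 μg mL−1) 30 min dark at 37 °C; flow cytometry, 1 × 10^4 events per sample; mean ± SEM of ≥3 independent experiments.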
On the technique in general: A flow cytometer gives signals particle by particle.

In data set [5] the test system is MDA-MB-231. Description: Cell cycle arrest in human MDA-MB-231 cells assessed as increase in G2/M phase at 20 uM after 24 hrs by propidium iodide staining based flow cytometry relative to control. In kind it is functional. The method in brief: as §2
Data set [6] has as its system MDA-MB-231. Description: Induction of apoptosis in human MDA-MB-231 cells after 48 hrs by Annexin V-FITC/propidium iodide staining based flow cytometry. In kind it is functional, cell-based. An outline of the steps:
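MDA-MB-231 at 1 × 10^5 per well, treated 48 h, 24 h after serum removal, at 20–40 μM (DMSO 0.1% v/v control). Cells trypsinised, washed in cold PBS, stained with Annexin V-FITC and PI (50 μg mL−1) in binding buffer, 20 min dark at 0 °C; flow cytometry scoring viable, early/late apoptotic and necrotic fractions; 3 independent experiments.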

Data set [7] deals with MCF7. Description: Antiproliferative activity against human MCF7 cells at 50 uM after 48 hrs by MTS assay. In kind it is functional, cell-based. The method in brief: as §1
A further data set relates to Vero. Description: Antiproliferative activity against African green monkey Vero cells harboring GFP at 50 ug/ml after 4 days by fluorescence assay relative to control. The class given is cell-based. To be noted: chlorocebus sabaeus, 96 h. An outline of the steps:
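GFP-expressing VERO (ATCC CCL-81 stably transfected with pEGFP-N1) in MEM with 10% heat-inactivated FBS, pyruvate, NaHCO3 (geneticin omitted during assay); 3.3 × 10^4 cells per mL; compound added, 4 days at 37 °C, 5% CO2; quadruplicate; fluorescence ex 485/em 535 nm, day-0 signal subtracted; % cytotoxicity = [1 − (FU treated/FU 0.5% DMSO)] × 100; ellipticine positive control.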

Data set [8] deals with MDA-MB-231. Description: Antiproliferative activity against human MDA-MB-231 cells assessed as cell viability at 20 uM after 48 hrs by MTS assay relative to control. In kind it is functional. To be noted: MDA-MB-231, 48 h, read-out: Activity. The method in brief: as §1
A further data set deals with CCRF-CEM. Description: Growth inhibition of human CCRF-CEM cells after 48 hrs by SRB assay. The class given is functional, cell-based. In general terms: In SRB staining, fixed cells bind dye roughly in proportion to their protein.
In another data set the test system is HL-60(TB). Kind of data set: Growth inhibition of human HL-60(TB) cells after 48 hrs by SRB assay. The class given is functional, cell-based. To be noted: HL-60, 48 h.
The next data set has as its system MOLT-4. Description: Growth inhibition of human MOLT4 cells after 48 hrs by SRB assay. In kind it is functional, cell-based. To be noted: MOLT-4, 48 h.
The next data set deals with RPMI-8226. Kind of data set: Growth inhibition of human RPMI8226 cells after 48 hrs by SRB assay. In kind it is functional, cell-based. The following applies: RPMI-8226, 48 h.
The subject of the next data set is NCI-H522. Kind of data set: Growth inhibition of human NCI-H522 cells after 48 hrs by SRB assay. In kind it is functional, cell-based. To be noted: NCI-H522, 48 h.
For a further data set, the system named is EKVX. Kind of data set: Growth inhibition of human EKVX cells after 48 hrs by SRB assay. The class given is functional, cell-based.
For the next data set, the system named is COLO 205. Description: Growth inhibition of human COLO205 cells after 48 hrs by SRB assay. To be noted: COLO 205, 48 h. The class given is functional, cell-based.
The subject of another data set is HT-29. Description: Growth inhibition of human HT-29 cells after 48 hrs by SRB assay. The class given is functional, cell-based. To be noted: HT-29, 48 h.
The next data set has as its system SW-620. Kind of data set: Growth inhibition of human SW620 cells after 48 hrs by SRB assay. In kind it is functional, cell-based. To be noted: SW-620, 48 h.
The subject of a further data set is SF-539. Description: Growth inhibition of human SF539 cells after 48 hrs by SRB assay. To be noted: SF-539, 48 h. The class given is functional, cell-based.
A further data set has as its system SK-MEL-28. Kind of data set: Growth inhibition of human SK-MEL-28 cells after 48 hrs by SRB assay. In kind it is functional, cell-based. To be noted: SK-MEL-28, 48 h.
In a further data set the test system is SK-MEL-5. Description: Growth inhibition of human SK-MEL-5 cells after 48 hrs by SRB assay. To be noted: SK-MEL-5, 48 h. In kind it is functional, cell-based.
The next data set concerns MDA-MB-435. Kind of data set: Growth inhibition of human MDA-MB-435 cells after 48 hrs by SRB assay. In kind it is functional, cell-based. The following applies: MDA-MB-435, 48 h.
The subject of a further data set is OVCAR-3. Description: Growth inhibition of human OVCAR3 cells after 48 hrs by SRB assay. In kind it is functional, cell-based. To be noted: OVCAR-3, 48 h.
The next data set concerns CAKI-1. Kind of data set: Growth inhibition of human Caki1 cells after 48 hrs by SRB assay. In kind it is functional, cell-based. The following applies: CAKI-1, 48 h.
For the next data set, the system named is RXF 393. Kind of data set: Growth inhibition of human RXF393 cells after 48 hrs by SRB assay. The class given is functional, cell-based. The following applies: RXF 393, 48 h.
The test system of another data set is DU-145. Kind of data set: Growth inhibition of human DU145 cells after 48 hrs by SRB assay. In kind it is functional, cell-based. To be noted: DU-145, 48 h.
For data set [9], the system named is MCF7. Description: Growth inhibition of human MCF7 cells after 48 hrs by SRB assay. The class given is functional, cell-based. The following applies: MCF7, 48 h.
In data set [10] the test system is MDA-MB-231. Description: Growth inhibition of human MDA-MB-231 cells after 48 hrs by SRB assay. The following applies: MDA-MB-231, 48 h. In kind it is functional, cell-based.
The subject of another data set is Hs-578T. Description: Growth inhibition of human Hs 578T cells after 48 hrs by SRB assay. In kind it is functional, cell-based.
The test system of a further data set is T47D. Kind of data set: Growth inhibition of human T47D cells after 48 hrs by SRB assay. The class given is functional, cell-based.
Data set [11] deals with MDA-MB-231. Description: Antiproliferative activity against human MDA-MB-231 cells assessed as cell viability at 75 uM after 48 hrs by MTS assay relative to control. In kind it is functional. To be noted: MDA-MB-231, 48 h, read-out: Activity.
The subject of another data set is PC-3. Description: Growth inhibition of human PC3 cells after 48 hrs by SRB assay. The class given is functional, cell-based. The following applies: PC-3, 48 h.

For orientation: IC50 means the concentration at which inhibition is half-maximal.

Calls of active or inactive are those of the source. No cut-off for these calls is given here.

With `CC(=O)N[C@@]1(C)C2CC[C@@]3(C)N[C@@H](C)C1CC3C2` (some centres not stated), the “growth inhibition (GI)” value in the data set on MDA-MB-231 [1] was “inactive”.

As to `COC(=O)C[C@H]1C(=O)C=C2C3CC4CC(CC[C@@]4(C)N21)[C@]3(C)NC(C)=O` (some centres not stated), in the data set with MDA-MB-231 [1], the “growth inhibition (GI)” value is “inactive”. For the same compound, in the data set on MDA-MB-231 [2], the IC50 was > 50 µM.

For `CC(=O)N[C@@]1(C)C2CC[C@@]3(C)N=C(C)C1CC3C2` (relative stereo), the “growth inhibition (GI)” value in the data set on MDA-MB-231 [1] is “inactive”.

Take `CC(=O)N[C@@]1(C)C2CC[C@]3(C)C(C2)CC1[C@H](C)N3C` (some centres not stated): the “growth inhibition (GI)” value in the data set with MDA-MB-231 [1] is “inactive”.

On to `CC(=O)N[C@@]1(C)C2CC[C@@]3(C)N[C@@H](CCl)C1CC3C2` (some centres not stated), for which the “growth inhibition (GI)” value in the data set with MDA-MB-231 [1] is “inactive”.

For the compound `C[C@]1(NC(=O)CCl)C2CC[C@@]3(C)N=C(CCl)C1CC3C2` (relative stereo), the viability at 50 µM in the data set with MDA-MB-231 [3] was determined as 24%. In addition, in the data set with MDA-MB-231 [2], the IC50 amounted to 7.9 µM. Besides, the Activity in the data set on MDA-MB-231 [4] is 20%; in the data set on MDA-MB-231 [5] it was 15%; in the data set on MDA-MB-231 [6] it was “Dose-dependent effect”; in the data set with Vero it was 84%. Moreover, in the data set on MCF7 [7], the outcome was inactive. Moreover, in the data set with MDA-MB-231 [8], the viability at 20 µM stood at 90%.

Consider `CCC(=O)N[C@@]1(C)C2CC[C@@]3(C)N[C@@H](CC)C1CC3C2` (some centres not stated), for which the “growth inhibition (GI)” value in the data set on MDA-MB-231 [1] was “inactive”.

As for `CCC(=O)N[C@@]1(C)C2CC[C@]3(C)C(C2)CC1[C@H](CC)N3C` (some centres not stated), in the data set with MDA-MB-231 [1], the “growth inhibition (GI)” value is “inactive”.

As to `CC(=O)N[C@@]1(C)C2CC[C@@]3(C)N=C(CCl)C1CC3C2` (relative stereo), in the data set with MDA-MB-231 [1], the “growth inhibition (GI)” value is “inactive”.

Turning to `COC(=O)/C=C1\C(=O)C=C2C3CC4CC(CCC4(C)N21)C3(C)NC(C)=O` (configuration not stated), the IC50 with CCRF-CEM was 4.4 µM; in the data set on HL-60(TB) it was 5.5 µM; in the data set on MOLT-4 it was 2.4 µM; in the data set with RPMI-8226 it was 4.1 µM; in the data set on NCI-H522 it was 2 µM; with EKVX it was 12.2 µM. For the same compound, the IC50 with COLO 205 was determined as 7.8 µM; in the data set on HT-29 it was 7.5 µM; in the data set with SW-620 it was 2.8 µM; with SF-539 it was 3.3 µM; in the data set with SK-MEL-28 it was 1.8 µM; in the data set with SK-MEL-5, 6.3 µM. In addition, the IC50 was determined as 5.9 µM in the data set on MDA-MB-435; 11.8 µM in the data set on OVCAR-3; 5.3 µM with CAKI-1; 6.7 µM with RXF 393; 16.9 µM in the data set with DU-145; 7.1 µM in the data set on MCF7 [9]. Besides, the IC50 with MDA-MB-231 [10] was 38.9 µM; in the data set with Hs-578T, 10.9 µM; with T47D, 22.7 µM; in the data set with PC-3, 15.7 µM. Moreover, the Activity with Vero was 77%. For the same compound, the viability at 75 µM in the data set with MDA-MB-231 [11] was determined as 80%.

Turning to `CCC(=O)N[C@@]1(C)C2CC[C@@]3(C)N=C(CC)C1CC3C2` (relative stereo), the “growth inhibition (GI)” value in the data set on MDA-MB-231 [1] is “inactive”.

The values above are taken from ChEMBL document CHEMBL4257458, “Antiproliferative activities of alkaloid-like compounds” (Medchemcomm, 2017).
